# The list is not random: actives were taken first. Their share in the collection is about 3.1%.
# PAFAH1B3 inh: PAFAH1B3 enzyme inhibitors, primary screen, biochemical, fluorescence polarization, human; Platelet-activating factor acetylhydrolase IB subunit alpha1 (Homo sapiens), Q15102; recombinant PAFAH1B3, FP-rhodamine probe; hit rate 0.28% among 340,000; inhibition, % at 3.39 µM;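 active = inhibition above the screen-wide average of all tested compounds plus 3 SD, cut at about 25% in these data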
# Target sequence (Q15102 whole entry, looked up): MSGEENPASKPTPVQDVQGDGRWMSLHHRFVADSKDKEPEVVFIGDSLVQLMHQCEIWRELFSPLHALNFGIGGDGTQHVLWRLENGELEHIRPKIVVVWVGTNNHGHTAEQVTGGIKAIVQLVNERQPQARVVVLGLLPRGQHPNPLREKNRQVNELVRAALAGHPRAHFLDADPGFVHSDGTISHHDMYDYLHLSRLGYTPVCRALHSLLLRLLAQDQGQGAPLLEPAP
# PAFAH1B2 FP inh: PAFAH1B2 enzyme inhibitors, primary screen, biochemical, fluorescence polarization, human; Platelet-activating factor acetylhydrolase IB subunit alpha2 (Homo sapiens), P68402; hit rate 1.2% among 340,000; inhibition, % at 3.39 µM; recombinant PAFAH1B2, FP-rhodamine activity probe; AID 492953, 2010;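 active = inhibition above the mean of all tested compounds plus 3 SD, cut at about 24% in these data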
# Target sequence (P68402 whole entry, looked up): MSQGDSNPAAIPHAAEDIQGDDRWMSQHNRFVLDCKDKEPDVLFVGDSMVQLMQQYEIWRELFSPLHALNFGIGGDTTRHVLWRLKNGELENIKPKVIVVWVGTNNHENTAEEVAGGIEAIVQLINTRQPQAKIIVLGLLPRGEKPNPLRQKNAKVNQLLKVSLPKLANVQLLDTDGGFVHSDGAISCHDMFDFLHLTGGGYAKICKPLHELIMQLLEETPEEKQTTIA
# Apaf1 inhib: inhibitors of human Apaf-1 apoptosome, primary screen, biochemical, DEVD-Rh110 fluorescence, uHTS. inhibition, % at 20 µM. hit rate 0.71% among 330,000. reconstituted apoptosome caspase-3 activity. AID 489030, 2010; active = inhibition of at least 40% at 20 µM
#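 Assay system – apoptosome proteins · Medium – Hepes buffer, pH 7.5 · Also added – cytochrome c with DEVD-Rh110 · Timing – 30 min compound preincubation, 50 min activation, room temperature · Detection – Rh110 fluorescence, excitation 480 nm, emission 540 nm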
# PAFAH2 FP inh: PAFAH2 enzyme inhibitors, primary screen, biochemical, fluorescence polarization, human; Platelet-activating factor acetylhydrolase 2, cytoplasmic (Homo sapiens), Q99487; recombinant PAFAH2, FP-rhodamine activity probe; inhibition, % at 3.39 µM; hit rate 0.99% among 340,000; AID 492956, 2010;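 active = inhibition above the mean over all tested compounds plus 3 SD, cut at about 30% in these data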;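 also: inhibitors block probe labeling of enzyme so polarization drops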
# pPAFAH FP inh: pPAFAH enzyme inhibitors, primary screen, biochemical, fluorescence polarization, human; Platelet-activating factor acetylhydrolase (Homo sapiens), Q13093; recombinant pPAFAH, FP-rhodamine probe fluorescence polarization; inhibition, % at 3.39 µM; hit rate 1.5% among 330,000; AID 463082, 2010;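 active = inhibition above the mean inhibition across the screen plus 3 SD, cut at about 25% in these data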;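 also: inhibitors block binding of the rhodamine activity-based probe so polarization drops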
# PAFAH2 FP conf: PAFAH2 enzyme inhibitors, confirmation, biochemical, fluorescence polarization, human; shares compounds with PAFAH2 FP inh; recombinant PAFAH2, FP-rhodamine activity probe; inhibition, % at 3.39 µM; hit rate 65% among 2,300; AID 493030, 2011;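 active = mean inhibition over three repeats above a set limit taken from the earlier primary screen, cut at about 30% in these data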;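 also: inhibitor blocks binding of rhodamine activity probe so polarization falls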
# Hits are given with their value; 0 = inactive; - = no result shown.
SMILES,PAFAH1B3 inh,PAFAH1B2 FP inh,Apaf1 inhib,PAFAH2 FP inh,pPAFAH FP inh,PAFAH2 FP conf
O=C(NC(c1ccccc1)c1ccccc1)C1CCCN(S(=O)(=O)c2cnc[nH]2)C1 (stereo not drawn),0,0,0,0,0,-
CC1CCC(NC(=O)COC(=O)C2CC3CCCC(C2)C3=O)CC1 (stereo not drawn),0,0,0,62,0,48
Cc1ccc2cc(-c3noc(C4CCCCC4)n3)c(=O)[nH]c2c1,0,0,0,47,0,51
O=C(O)CCC(=O)OCCN(Cc1ccc(Oc2ccc([N+](=O)[O-])cc2)cc1)C(=O)C(Cl)Cl,0,0,-,0,-,-
COc1cccc(C(=O)OCC(=O)N2CCc3ccccc32)c1OC,0,0,0,43,-,43
Nc1cc(-c2cccc([N+](=O)[O-])c2)[nH]n1,0,0,0,0,0,-
COc1cc(/C=C/C(=O)OCC(=O)Nc2ccc([N+](=O)[O-])cc2)ccc1O,0,0,0,78,0,81
CCN(CC)S(=O)(=O)c1cccc(-n2c(O)c(C=Nc3ccccc3C(=O)O)c3ccccc3c2=O)c1,0,0,0,88.9,0,73.1
O=C(OCC(=O)N1CCc2ccccc21)c1ccccc1,0,0,0,47,0,38
COc1ccc(C(=O)OCC(=O)c2c[nH]c3ccccc23)cc1OC,0,0,0,47,0,44
Cc1cccc(C(=O)O/N=C2\CCS(=O)(=O)c3sccc32)c1,0,0,0,77.9,0,76.7
CCOc1ccc(NS(=O)(=O)c2ccc(NC(=O)c3ccccc3C(=O)O)cc2)cc1,0,0,0,0,0,-
Cc1ccc(C(=O)c2ccccc2C(=O)OCC(=O)NCCc2ccc(Cl)cc2Cl)cc1,0,0,0,46,0,49
Cc1ccn(C(=O)c2ccc(NC(=O)C3CCCCC3)cc2)n1,0,0,0,33,0,45
Cc1nc(CNC(=O)CC2C(=O)NCCN2Cc2ccc(F)cc2)cs1 (stereo not drawn),0,0,0,0,-,-
CC1(C(=O)OCC(=O)Nc2ccc3ccccc3c2)CC1(Cl)Cl (stereo not drawn),0,0,0,0,0,-
COc1ccccc1C/C(N)=N/OC(=O)c1cccs1,0,0,0,81,0,75
O=C(NC1CCCCCC1)C1CCCN(c2ncccn2)C1 (stereo not drawn),0,0,0,0,0,-
CCOc1cc(C(=O)OCC(=O)c2c[nH]c3ccccc23)ccc1OCC(=O)N1CCOCC1,0,0,0,45,0,33
O=C1C=C(O)c2cccc3cccc1c23,0,0,0,0,0,-
N#CC1=C(N)C2=CCCC[C@H]2[C@H](c2ccccc2)C1(C#N)C#N,0,0,0,0,0,-
Cc1ccc(C(=O)Oc2oc(-c3ccco3)nc2C=Nc2ccc(Cl)cc2)cc1,0,0,0,41.4,0,0
CCOC(=O)C1=C(C2=CCCCC2)c2ccc(OC)cc2N(S(=O)(=O)C(F)(F)F)C1C(=O)OCC (stereo not drawn),0,0,0,0,0,-
CCc1nc(SCC(=O)NC2CC2)c2c(C)c(C)sc2n1,0,0,0,0,0,-
CCCS(=O)(=O)c1ccc(COC(=O)c2ccc(NC(C)=O)cc2)cc1,0,0,0,30.2,0,0
SMILES,PAFAH1B3 inh,PAFAH1B2 FP inh,Apaf1 inhib,PAFAH2 FP inh,pPAFAH FP inh,PAFAH2 FP conf
O=C(O)COc1ccc(-c2nc(-c3ccccc3)c(-c3ccccc3)[nH]2)cc1,0,0,0,0,0,-
CCS(=O)(=O)c1ccc(O)c(NC(=O)COc2ccccc2)c1,0,0,0,47.5,0,43.7
CN(C)c1ccc(C(CNC(=O)Cc2cccc3ccccc23)N(C)C)cc1 (stereo not drawn),0,0,0,0,0,-
O=C(NC12CC3CC(CC(C3)C1)C2)c1cncc(O)c1,0,0,0,38.4,0,0
CCCOc1ccc(C(CC(=O)O)NC(=O)Cc2ccccc2)cc1 (stereo not drawn),0,0,0,0,0,-
O=C(Nc1cc(S(=O)(=O)N2CCOCC2)ccc1O)c1ccco1,0,0,0,57,0,44
CCCCCN(C(=O)CCC(=O)OCC(=O)c1cccc(OC)c1)c1c(N)n(CCCC)c(=O)[nH]c1=O,0,0,0,0,0,-
CC1CCCC(NC(=O)COC(=O)c2ccccc2NC(=O)c2ccco2)C1C (stereo not drawn),0,0,0,0,0,-
CCN(CC)C(=O)CSc1nc2c(sc(=S)n2-c2ccccc2)c(=O)n1-c1ccc(OC)cc1OC,0,0,0,0,0,-
NC(CCC(=O)NC(CS)C(=O)NCC(=O)O)C(=O)O (stereo not drawn),0,0,-,0,-,-
CCN(CC)S(=O)(=O)c1cc(C(=O)OCC(=O)Nc2cccc(Br)c2)ccc1F,0,0,0,32,0,0
COCCN1C2=C(C(=O)CC(C)(C)C2)C(c2ccc(OC)c(OC)c2)C2=C1CC(C)(C)CC2=O,0,0,0,0,0,-
CC1=C(C)C(=O)C(N2CCOCC2)=CC1=O,0,0,-,0,-,-
O=C(O/N=C1\CCS(=O)(=O)c2sccc21)c1ccc(F)cc1,0,0,0,52.1,0,55.3
O=C(Nc1ccccc1)c1ccc(-c2ccc([N+](=O)[O-])cc2)o1,0,0,0,0,0,-
Cc1ccc(/C=C/C(=O)OCC(=O)NC(C)c2ccccc2)o1 (stereo not drawn),0,0,0,54.1,0,37.8
Cc1ccc(Nc2nc(-c3cccnc3)nc3ccccc23)cc1,0,0,0,0,0,-
CCCCNC(=O)c1onc(CSc2cc(C)cc(C)c2)c1C(=O)NCCCC,0,0,0,0,0,-
CCCN(CCC)C1=CC(=[N+]2CCCC2)CC(C)(C)C1,0,0,0,0,0,-
N#Cc1ccc(CSc2ccc(S(=O)(=O)N3CCCCCC3)cn2)cc1,0,0,0,0,-,-
O=C(COC(=O)c1ccc(NS(=O)(=O)c2ccc3c(c2)OCCO3)cc1)NC1CC1,0,0,0,63.6,0,51.1
O=C(COC(=O)/C=C/c1ccc2c(c1)OCO2)NCc1ccccc1,0,0,0,55.2,0,41.8
COCCC(=O)N1CCC(Oc2ccc(C(=O)N3CCCC(CCCO)C3)cc2)CC1 (stereo not drawn),0,0,0,0,0,-
CC(=O)Nc1ccc(S(=O)(=O)N(CCCN2CCOCC2)Cc2cccs2)cc1,0,0,0,0,0,-
Cc1ccc(S(=O)(=O)/N=C2/C=C(Sc3ncn[nH]3)C(=O)c3ccccc32)c(C)c1,-,-,-,-,0,-
CN(CC(=O)Nc1ccccc1Cl)C(=O)CN1C(=O)NC(c2ccccc2)(c2ccccc2)C1=O,0,0,0,0,0,-
O=C(Cc1ccc(Cl)cc1)NCc1ccccc1Cl,0,0,0,0,0,-
O=C(COC(=O)C1CC2CCCC(C1)C2=O)NC1CCCCC1 (stereo not drawn),0,0,0,63,0,55
CC1=C(C#N)C(=O)NC(=O)/C1=C\c1ccc(-c2cc(C)c(C)cc2[N+](=O)[O-])o1,0,0,-,32,-,0
